# Experimental data published in publication PMC4420653 (Biochemical pharmacology, 2015).
# “And” between values parts separate entries of the source, which are not always exact repeats. Equal values may be shown once. “Also recorded” adds a separate entry of the source. Read-outs that look alike come from different tables or passages of the source.
# How the values were obtained:
# [1] = test system: atRA formation in the mouse liver; conditions: cited from earlier work
# [2] = test system: atRA formation in mouse testis S10 fractions; test: Inhibition of atRA formation by WIN 18,446 in testis S10 fractions; format: biochemical
# [3] = test system: atRA formation in mouse liver S10 fractions; test: Inhibition of atRA formation by WIN 18,446 in liver S10 fractions; format: biochemical; conditions: read-out: IC50 for inhibition of atRA formation; pooled liver S10, 100 nM at-retinal, 2 mM NAD+
# [4] = test system: atRA formation in mouse liver S10 protein; test: Time dependent inhibition of atRA formation in liver S10 protein; format: biochemical; conditions: pooled liver S10 protein, 1 µM WIN 18,446 preincubation
# [5] = test system: atRA formation in mouse liver S10 protein; format: biochemical
# [6] = WIN 18,446 pharmacokinetics in mice; format: in vivo, mouse
# [7] = test system: atRA formation in testes S10 fractions; test: atRA formation velocity in testes S10 fractions from WIN 18,446 treated mice; format: in vivo, mouse
# [8] = test system: ALDH1A1 and ALDH1A2 protein expression; test: ALDH1A1 and ALDH1A2 protein expression in liver and testis of treated mice; format: in vivo, mouse; conditions: 8 days of treatment
# Procedure, shortened: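 Test compound was given orally at 125 mg/kg every 24 h for 8 days (n=3), alongside a single-dose group (n=3) and vehicle controls dosed with 1% gum tragacanth (n=8). S10 fractions (microsomes plus cytosol) were made from each mouse's testes (17–45 mg) and liver (114–309 mg), protein was measured by BCA, and ALDH1A1 and ALDH1A2 were quantified by LC-MS/MS. Mean ± SD.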
# [9] = test system: liver atRA concentrations; test: Liver atRA concentrations after WIN 18,446 administration; format: in vivo, mouse
# [10] = test system: testis atRA concentrations; test: Testis atRA concentrations after WIN 18,446 administration; format: in vivo, mouse; conditions: for testis atRA concentration: single dose
# [11] = test system: serum atRA concentrations; test: Serum atRA concentrations after WIN 18,446 administration; format: in vivo, mouse
# ALDH1A2 = target: T1, ALDH1A2 (Mus musculus, UniProt Q62148); conditions: mouse testes S10 fractions
# T1 sequence (Q62148 1-518): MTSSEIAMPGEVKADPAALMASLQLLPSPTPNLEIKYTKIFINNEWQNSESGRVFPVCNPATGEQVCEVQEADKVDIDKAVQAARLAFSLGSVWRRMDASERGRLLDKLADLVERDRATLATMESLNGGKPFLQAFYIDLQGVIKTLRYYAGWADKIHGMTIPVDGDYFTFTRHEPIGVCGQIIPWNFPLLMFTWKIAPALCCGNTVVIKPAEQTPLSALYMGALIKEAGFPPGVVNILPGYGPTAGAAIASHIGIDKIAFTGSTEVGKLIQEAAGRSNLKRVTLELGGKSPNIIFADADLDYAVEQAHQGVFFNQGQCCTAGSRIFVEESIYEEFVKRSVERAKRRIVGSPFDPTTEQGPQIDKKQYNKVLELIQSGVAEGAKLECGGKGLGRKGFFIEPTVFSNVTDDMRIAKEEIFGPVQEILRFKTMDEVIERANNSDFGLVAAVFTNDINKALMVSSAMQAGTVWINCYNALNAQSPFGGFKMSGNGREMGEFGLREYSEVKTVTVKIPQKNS
# [12] = 500 nM, ultracentrifugation
# [13] = test system: atRA formation in human testis; conditions: human testicular tissue; cited from earlier work
# AOX = conditions: cited from earlier work
# ALDH1A1 = conditions: read-out: Km of atRA formation; recombinant ALDH1A1; cited from earlier work
# [14] = Tissue half-life of atRA from concentration-time curves after WIN 18,446; format: in vivo; conditions: C57BL/6-129, mouse, po, 125 mg/kg
# [15] = eight daily doses 125 mg/kg po, mice
# [16] = 125 mg/kg once a day for 8 days
structure (smiles),measurement,setting,value
Cc1ncc(CO)c(C=O)c1O [pyridoxal],inhibition of atRA formation,[1],approximately 5%
"O=C(NCCCCCCCCNC(=O)C(Cl)Cl)C(Cl)Cl [WIN 18,446]",IC50,"[2]; read-out: IC50 for inhibition of atRA formation, pooled testis S10, 100 nM at-retinal, 2 mM NAD+",59 ± 1 nM
same,maximum inhibition of atRA formation,[2]; testis S10 fractions,> 95%
same,IC50,[3],92 ± 2 nM
same,time dependent inhibition of atRA formation,[4],not liver S10 protein; also recorded: not in the liver
same,inhibition of atRA formation,"[5]; WIN 18,446 5000 nM alone, 1000 nM at-retinal, Figure 2D",60 ± 2%
same,average concentration over the 24 hour dosing interval,[6]; day 8 of dosing 125 mg/kg po,3.5 µM
same,AUC0–24,[6]; [15],87.6 µmol·h/L
same,Cmax,[6]; [15],8.5 µM
same,increase in Cmax versus single dose,[6]; eight daily doses vs single dose,7 fold
same,AUC0-∞,"[6]; single dose 125 mg/kg po, mice",2.5 µmol·h/L
same,Cmax,"[6]; single dose 125 mg/kg po, mice",1.3 µM
same,average concentration over a 24 hour interval,"[6]; single dose 125 mg/kg po, mice",0.1 µM
same,time to reach Cmax,"[6]; single dose 125 mg/kg po, mice",≤ 30 min
same,two compartment model parameter A,"[6]; single dose, fit of equation 4",-6.6 µM
same,two compartment model parameter B,"[6]; single dose, fit of equation 4",6.2 µM
same,two compartment model parameter C,"[6]; single dose, fit of equation 4",0.4 µM
same,two compartment model parameter α,"[6]; single dose, fit of equation 4",1.3e+06 h⁻¹
same,two compartment model parameter β,"[6]; single dose, fit of equation 4",3.7 h⁻¹
same,two compartment model parameter γ,"[6]; single dose, fit of equation 4",0.2 hr-^1
same,decrease in atRA formation in testes S10,[7]; at the time of the 8th dose (24 hours after 7th dose),79 ± 5%
same,decrease in atRA formation in testes S10,"[7]; testes collected 24 hours after single dose 125 mg/kg, 125 mg/kg",55 ± 2% and 55%
same,change in ALDH1A1 or ALDH1A2 expression in liver or testis,[8],not significantly altered; also recorded: not significantly changed
same,average liver atRA concentration,[9]; [16],5.4 ± 1.9 pmol/g
same,reduction in average liver atRA concentration versus vehicle,[9]; [16],32% and 32 ± 3%
same,decrease in liver atRA,"[9]; abstract, dosing not specified",50%
same,time of first significant reduction of liver atRA,"[9]; after the first dose, p < 0.01",0.5 h
same,decrease in hepatic atRA concentration,[9]; single dose,42%
same,time of return of liver atRA to baseline,[9]; single dose,12 h
same,liver atRA concentration,"[9]; single dose, by 4 hours after dosing",58 % of control
same,hepatic atRA concentration on return,"[9]; single dose, within 24 hours",100%
same,average testicular atRA concentration over the 24 hours dosing interval,[10]; [16],1.5 ± 0.3 pmol/g
same,"testicular atRA concentration, average for the dosing interval",[10]; [16],33 % of control and 33 ± 5 % of control
same,decrease in testicular atRA,"[10]; abstract, dosing not specified",over 90%
same,time of first significant reduction of testis atRA,"[10]; after the first dose, p < 0.01",0.5 h
same,observed decrease in testis atRA concentrations,"[10]; following WIN 18,446 dosing (compared with single dose prediction)",67%
same,testis atRA concentration,[10]; 24 hours after dosing,23 % of control
same,testis atRA concentration,[10]; by 4 hours,< 10 % of control
same,testicular atRA concentration,[10]; time 0 hr before the 8th dose,60 % of control
same,average serum atRA concentration,[11]; [16],1.3 ± 0.7 pmol/g
same,time of first significant decrease of serum atRA,"[11]; after the first dose, p < 0.05",2 h
same,time of return of serum atRA to baseline,[11]; single dose,24 h
same,serum atRA concentration,"[11]; single dose, by 4 hours",< 20 % of control
same,KI (time dependent inhibition),ALDH1A2,420 ± 190 nM
same,fu in mouse serum,[12],> 0.99
same,inhibition of atRA formation in human testis,[13],more than 95%
NNc1nncc2ccccc12 [hydralazine],inhibition of atRA formation,"[5]; hydralazine 1 mM, 45 min preincubation, liver S10, 1000 nM at-retinal",approximately 50%
same,KI,AOX,83 ± 27 µM
same,kinact,AOX,3.8 ± 0.4 hr-^1
"CC1=C(/C=C/C(C)=C/C=C/C(C)=C/C=O)C(C)(C)CCC1 [at-retinal, all-trans retinal]",Km,ALDH1A1,285 nM
"CC1=C(/C=C/C(C)=C/C=C/C(C)=C/C(=O)O)C(C)(C)CCC1 [atRA, all-trans retinoic acid]",half-life,[14]; liver,< 30 min
same,half-life,[14]; serum,30 ± 6 min
same,half-life,[14]; testis,78 ± 6 min
